Data from ChEMBL document CHEMBL1926569, “Novel (E)-1-(4-methyl-2-(alkylamino)thiazol-5-yl)-3-arylprop-2-en-1-ones as potent antimicrobial agents” (2011).
Values after ≈ are worked out from the molar mass of the structure shown.

Columns and labels:
Staphylococcus aureus [1] = test: Antibacterial activity against Staphylococcus aureus ATCC 6538 after 24 hrs by microdilution method; format: functional; conditions: ATCC 6538, 24 h
Procedure, shortened: (§1)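 Broth microdilution in 96-well plates. Bacterial suspensions were adjusted in sterile saline to 1.0 × 10⁵ CFU/ml, prepared daily and kept at 4 °C. Compound was added to LB broth with 1.0 × 10⁴ CFU per well and shaken at 160 rpm for 24 h at […] (so in the source). MIC is the lowest concentration with no visible growth under a binocular microscope. OD655 was also read. Duplicate, repeated three times.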

Bacillus cereus [2] = test: Antibacterial activity against clinical isolate of Bacillus cereus after 24 hrs by microdilution method; format: functional; procedure, shortened: as §1
Micrococcus flavus [3] = test: Antibacterial activity against Micrococcus flavus ATCC 10240 after 24 hrs by microdilution method; format: functional; conditions: ATCC 10240, 24 h; procedure, shortened: as §1
Listeria monocytogenes [4] = test: Antibacterial activity against Listeria monocytogenes NCTC 7973 after 24 hrs by microdilution method; format: functional; conditions: NCTC 7973, 24 h; procedure, shortened: as §1
Pseudomonas aeruginosa [5] = test: Antibacterial activity against Pseudomonas aeruginosa ATCC 27853 after 24 hrs by microdilution method; format: functional; conditions: ATCC 27853, 24 h; procedure, shortened: as §1
Salmonella typhimurium [6] = test: Antibacterial activity against Salmonella Typhimurium ATCC 13311 after 24 hrs by microdilution method; format: functional, Salmonella enterica subsp. enterica serovar Typhimurium; conditions: Salmonella enterica, ATCC 13311, 24 h; procedure, shortened: as §1
Escherichia coli [7] = test: Antibacterial activity against Escherichia coli ATCC 35210 after 24 hrs by microdilution method; format: functional; conditions: ATCC 35210, 24 h; procedure, shortened: as §1
Enterococcus faecalis [8] = test: Antibacterial activity against Enterococcus faecalis isolated from human after 24 hrs by microdilution method; format: functional; procedure, shortened: as §1
Staphylococcus aureus [9] = test: Antibacterial activity against Staphylococcus aureus ATCC 6538 incubated for 24 hrs followed by serial sub-cultivation for 24 hrs by microdilution method; format: functional; conditions: ATCC 6538, 24 h
Procedure, shortened: (§2)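 MBC: after the 24 h LB broth microdilution (1.0 × 10⁴ CFU per well, 160 rpm), wells were serially sub-cultured into fresh broth plates and incubated a further 24 h. MBC is the lowest concentration with no visible growth, taken as 99.5% killing of the original inoculum. Duplicate, repeated three times.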

Bacillus cereus [10] = test: Antibacterial activity against clinical isolate of Bacillus cereus incubated for 24 hrs followed by serial sub-cultivation for 24 hrs by microdilution; format: functional; procedure, shortened: as §2
Micrococcus flavus [11] = test: Antibacterial activity against Micrococcus flavus ATCC 10240 incubated for 24 hrs followed by serial sub-cultivation for 24 hrs by microdilution; format: functional; conditions: ATCC 10240, 24 h; procedure, shortened: as §2
Listeria monocytogenes [12] = test: Antibacterial activity against Listeria monocytogenes NCTC 7973 incubated for 24 hrs followed by serial sub-cultivation for 24 hrs by microdilution; format: functional; conditions: NCTC 7973, 24 h; procedure, shortened: as §2
Pseudomonas aeruginosa [13] = test: Antibacterial activity against Pseudomonas aeruginosa ATCC 27853 incubated for 24 hrs followed by serial sub-cultivation for 24 hrs by microdilution; format: functional; conditions: ATCC 27853, 24 h; procedure, shortened: as §2
Salmonella typhimurium [14] = test: Antibacterial activity against Salmonella Typhimurium ATCC 13311 incubated for 24 hrs followed by serial sub-cultivation for 24 hrs by microdilution; format: functional, Salmonella enterica subsp. enterica serovar Typhimurium; conditions: Salmonella enterica, ATCC 13311, 24 h; procedure, shortened: as §2
Escherichia coli [15] = test: Antibacterial activity against Escherichia coli ATCC 35210 incubated for 24 hrs followed by serial sub-cultivation for 24 hrs by microdilution; format: functional; conditions: ATCC 35210, 24 h; procedure, shortened: as §2
Enterococcus faecalis [16] = test: Antibacterial activity against Enterococcus faecalis isolated from human incubated for 24 hrs followed by serial sub-cultivation for 24 hrs by microdilution; format: functional; procedure, shortened: as §2
Aspergillus ochraceus [17] = test: Antifungal activity against Aspergillus ochraceus ATCC 12066 after 72 hrs by serial dilution technique; format: functional; conditions: ATCC 12066, 72 h
Procedure, shortened: (§3)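 Modified microdilution in 96-well plates. Fungi were kept on malt agar at 4 °C. Spores were washed off in sterile 0.85% saline with 0.1% Tween 80. Compounds were dissolved at 1 mg/ml in 5% DMSO with 0.1% Tween 80 and added to malt broth with inoculum. Plates were shaken at 160 rpm for 72 h at 28 °C. Duplicate, repeated three times.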

Aspergillus niger [18] = test: Antifungal activity against Aspergillus niger ATCC 6275 after 72 hrs by serial dilution technique; format: functional; conditions: ATCC 6275, 72 h; procedure, shortened: as §3
Aspergillus flavus [19] = test: Antifungal activity against Aspergillus flavus ATCC 9643 after 72 hrs by serial dilution technique; format: functional; conditions: ATCC 9643, 72 h; procedure, shortened: as §3
Talaromyces funiculosus [20] = test: Antifungal activity against Penicillium funiculosum ATCC 36839 after 72 hrs by serial dilution technique; format: functional; conditions: ATCC 36839, 72 h; procedure, shortened: as §3
Penicillium ochrochloron [21] = test: Antifungal activity against Penicillium ochrochloron ATCC 9112 after 72 hrs by serial dilution technique; format: functional; conditions: ATCC 9112, 72 h; procedure, shortened: as §3
Trichoderma viride [22] = test: Antifungal activity against Trichoderma viride IAM 5061 after 72 hrs by serial dilution technique; format: functional; conditions: IAM 5061, 72 h; procedure, shortened: as §3
Candida albicans [23] = test: Antifungal activity against Candida albicans isolated from human after 72 hrs by serial dilution technique; format: functional; procedure, shortened: as §3
Aspergillus ochraceus [24] = test: Antifungal activity against Aspergillus ochraceus ATCC 12066 incubated for 72 hrs followed by serial sub-cultivation for 72 hrs by serial dilution technique; format: functional; conditions: ATCC 12066, 72 h
Procedure, shortened: (§4)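 MFC: material from 72 h malt broth microdilution wells was serially sub-cultured into fresh broth plates and incubated a further 72 h at 28 °C. Fungicidal concentration is taken from growth after sub-culture. Duplicate, repeated three times.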

Aspergillus fumigatus [25] = test: Antifungal activity against Aspergillus fumigatus isolated from human incubated for 72 hrs followed by serial sub-cultivation for 72 hrs by serial dilution technique; format: functional; procedure, shortened: as §4
Aspergillus niger [26] = test: Antifungal activity against Aspergillus niger ATCC 6275 incubated for 72 hrs followed by serial sub-cultivation for 72 hrs by serial dilution technique; format: functional; conditions: ATCC 6275, 72 h; procedure, shortened: as §4
Aspergillus flavus [27] = test: Antifungal activity against Aspergillus flavus ATCC 9643 incubated for 72 hrs followed by serial sub-cultivation for 72 hrs by serial dilution technique; format: functional; conditions: ATCC 9643, 72 h; procedure, shortened: as §4
Talaromyces funiculosus [28] = test: Antifungal activity against Penicillium funiculosum ATCC 36839 incubated for 72 hrs followed by serial sub-cultivation for 72 hrs by serial dilution technique; format: functional; conditions: ATCC 36839, 72 h; procedure, shortened: as §4
Penicillium ochrochloron [29] = test: Antifungal activity against Penicillium ochrochloron ATCC 9112 incubated for 72 hrs followed by serial sub-cultivation for 72 hrs by serial dilution technique; format: functional; conditions: ATCC 9112, 72 h; procedure, shortened: as §4
Trichoderma viride [30] = test: Antifungal activity against Trichoderma viride IAM 5061 incubated for 72 hrs followed by serial sub-cultivation for 72 hrs by serial dilution technique; format: functional; conditions: IAM 5061, 72 h; procedure, shortened: as §4
Candida albicans [31] = test: Antifungal activity against Candida albicans isolated from human incubated for 72 hrs followed by serial sub-cultivation for 72 hrs by serial dilution technique; format: functional; procedure, shortened: as §4
Pseudomonas aeruginosa [32] = test: Ratio of ampicillin MIC to compound MIC for Pseudomonas aeruginosa ATCC 27853; format: functional
Aspergillus ochraceus [33] = test: Ratio of bifonazole to compound for Aspergillus ochraceus ATCC 12066; format: functional
Aspergillus niger [34] = test: Ratio of bifonazole to compound for Aspergillus niger ATCC 6275; format: functional
Talaromyces funiculosus [35] = test: Ratio of bifonazole to compound for Penicillium funiculosum ATCC 36839; format: functional
Penicillium ochrochloron [36] = test: Ratio of bifonazole to compound for Penicillium ochrochloron ATCC 9112; format: functional
Trichoderma viride [37] = test: Ratio of bifonazole to compound for Trichoderma viride IAM 5061; format: functional
Candida albicans [38] = test: Ratio of bifonazole to compound for Candida albicans isolated from human; format: functional
Aspergillus ochraceus [39] = test: Ratio of ketoconazole to compound for Aspergillus ochraceus ATCC 12066; format: functional
Aspergillus fumigatus [40] = test: Ratio of ketoconazole to compound for Aspergillus fumigatus isolated from human; format: functional
Penicillium ochrochloron [41] = test: Ratio of ketoconazole to compound for Penicillium ochrochloron ATCC 9112; format: functional
Candida albicans [42] = test: Ratio of ketoconazole to compound for Candida albicans isolated from human; format: functional
Aspergillus ochraceus [43] = test: Antifungal activity against Aspergillus ochraceus after 72 hrs by serial dilution technique

MIC (Staphylococcus aureus [1]): 66.2 µM (≈ 20 µg/mL)
MIC (Bacillus cereus [2]): 66.2 µM (≈ 20 µg/mL)
MIC (Micrococcus flavus [3]): 31.3 µM (≈ 9.47 µg/mL)
MIC (Listeria monocytogenes [4]): 82.8 µM (≈ 25 µg/mL)
MIC (Pseudomonas aeruginosa [5]): 66.2 µM (≈ 20 µg/mL)
MIC (Salmonella typhimurium [6]): 49.7 µM (≈ 15 µg/mL)
MIC (Escherichia coli [7]): 49.7 µM (≈ 15 µg/mL)
MIC (Enterococcus faecalis [8]): 66.2 µM (≈ 20 µg/mL)
MIC (Aspergillus ochraceus [17]): 66.2 µM (≈ 20 µg/mL)
MIC (Aspergillus niger [18]): 33.1 µM (≈ 10 µg/mL)
MIC (Aspergillus flavus [19]): 66.2 µM (≈ 20 µg/mL)
MIC (Talaromyces funiculosus [20]): 33.1 µM (≈ 10 µg/mL)
MIC (Penicillium ochrochloron [21]): 66.2 µM (≈ 20 µg/mL)
MIC (Trichoderma viride [22]): 33.1 µM (≈ 10 µg/mL)
MIC (Candida albicans [23]): 66.2 µM (≈ 20 µg/mL)
MIC (Aspergillus ochraceus [43]): 66.2 µM (≈ 20 µg/mL)
SMILES: CCNc1nc(C)c(C(=O)/C=C/c2ccc(OC)cc2)s1
MBC (Staphylococcus aureus [9]): 99.3 µM (≈ 30 µg/mL)
MBC (Bacillus cereus [10]): 82.8 µM (≈ 25 µg/mL)
MBC (Micrococcus flavus [11]): 82.5 µM (≈ 24.9 µg/mL)
MBC (Listeria monocytogenes [12]): 99.3 µM (≈ 30 µg/mL)
MBC (Pseudomonas aeruginosa [13]): 82.8 µM (≈ 25 µg/mL)
MBC (Salmonella typhimurium [14]): 49.7 µM (≈ 15 µg/mL)
MBC (Escherichia coli [15]): 66.2 µM (≈ 20 µg/mL)
MBC (Enterococcus faecalis [16]): 99.3 µM (≈ 30 µg/mL)
MFC (Aspergillus ochraceus [24]): 82.8 µM (≈ 25 µg/mL)
MFC (Aspergillus fumigatus [25]): 82.8 µM (≈ 25 µg/mL)
MFC (Aspergillus niger [26]): 66.2 µM (≈ 20 µg/mL)
MFC (Aspergillus flavus [27]): 82.8 µM (≈ 25 µg/mL)
MFC (Talaromyces funiculosus [28]): 66.2 µM (≈ 20 µg/mL)
MFC (Penicillium ochrochloron [29]): 82.8 µM (≈ 25 µg/mL)
MFC (Trichoderma viride [30]): 66.2 µM (≈ 20 µg/mL)
MFC (Candida albicans [31]): 82.8 µM (≈ 25 µg/mL)
Ratio (Pseudomonas aeruginosa [32]): 10
Ratio (Aspergillus ochraceus [33]): 10
Ratio (Aspergillus niger [34]): 10
Ratio (Talaromyces funiculosus [35]): 10
Ratio (Penicillium ochrochloron [36]): 10
Ratio (Trichoderma viride [37]): 10
Ratio (Candida albicans [38]): 10
Ratio (Aspergillus ochraceus [39]): 10
Ratio (Aspergillus fumigatus [40]): 10
Ratio (Penicillium ochrochloron [41]): 10
Ratio (Candida albicans [42]): 10
